In ChEMBL document CHEMBL1149435, “Inactivation of S-adenosyl-L-homocysteine hydrolase by 6'-cyano-5',6'-didehydro-6'-deoxyhomoadenosine and 6'-chloro-6'-cyano-5',6'-didehydro-6'-deoxyhomoadenosine. Antiviral and cytotoxic effects” (J Med Chem, 2006):
pKi: −log10 of the molar value. ≈ marks a conversion by molar mass, not a printed value.

What was measured:
Cytomegalovirus [1] = assay: Antiviral activity against Cytomegalovirus AD169 in human embryonic lung cells; assay type: functional, organism-based; settings: Human betaherpesvirus 5, AD169, lung
Summary of the method: (§1)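 Human embryonic lung cell cultures were infected with cytomegalovirus, and the effect on viral plaque formation was scored. EC50 is the concentration, in µg/mL, that reduced virus plaque formation by 50%.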

Cytomegalovirus [2] = assay: Antiviral activity against Cytomegalovirus Davis in human embryonic lung cells; assay type: functional, organism-based; settings: Human betaherpesvirus 5, Davis; summary of the method: as §1
Human alphaherpesvirus 3 [3] = assay: Antiviral activity against TK+ VZV OKA in human embryonic lung cells; assay type: functional, organism-based; settings: Human alphaherpesvirus 3, OKA
Human alphaherpesvirus 3 [4] = assay: Antiviral activity against TK- VZV 07/10 in human embryonic lung cells; assay type: functional, organism-based; settings: Human alphaherpesvirus 3, 07/10, lung
HEL [5] = assay: Cytotoxicity as determined by alteration in the cell morphology of HEL cells; assay type: functional; settings: Homo sapiens
Summary of the method: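 Human embryonic lung cells were examined by microscope for changes in morphology. MCC is the minimum concentration, in µg/mL, that caused a microscopically detectable alteration of cell morphology.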

HEL [6] = assay: Cytotoxicity against HEL cells; assay type: functional; settings: Homo sapiens
Summary of the method: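 Cytotoxicity was measured in human embryonic lung cells as inhibition of cell growth. CC50 is the concentration, in µg/mL, that reduced cell growth by 50%.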

Adenosylhomocysteinase = Adenosylhomocysteinase (Homo sapiens, UniProt P23526); assay: Inhibitory activity against AdoHcy Hydrolase
Adenosylhomocysteinase, sequence (P23526 whole entry): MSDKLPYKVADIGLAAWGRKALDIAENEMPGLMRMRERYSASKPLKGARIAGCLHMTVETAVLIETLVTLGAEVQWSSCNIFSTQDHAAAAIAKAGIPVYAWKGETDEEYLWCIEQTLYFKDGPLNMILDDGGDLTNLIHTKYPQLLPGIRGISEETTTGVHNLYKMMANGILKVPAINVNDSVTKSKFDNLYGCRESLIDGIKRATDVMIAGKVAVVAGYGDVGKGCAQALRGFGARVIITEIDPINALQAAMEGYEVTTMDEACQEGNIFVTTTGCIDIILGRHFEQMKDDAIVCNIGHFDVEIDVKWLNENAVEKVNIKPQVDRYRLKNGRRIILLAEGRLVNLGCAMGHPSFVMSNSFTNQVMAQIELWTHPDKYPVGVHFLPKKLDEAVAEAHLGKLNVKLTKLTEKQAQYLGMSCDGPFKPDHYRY
Summary of the method: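 Purified recombinant placental AdoHcy hydrolase was preincubated with inhibitor at several concentrations in assay buffer at 37 °C. Remaining activity was measured in the synthetic direction. Ki and kinact came from the Kitz–Wilson method. […] Irreversibility was checked by 24 h dialysis.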

Row | SMILES | EC50 (Cytomegalovirus [1]) [µg/mL] | EC50 (Cytomegalovirus [2]) [µg/mL] | EC50 (Human alphaherpesvirus 3 [3]) [µg/mL] | EC50 (Human alphaherpesvirus 3 [4]) [µg/mL] | MCC (HEL [5]) [µg/mL] | CC50 (HEL [6]) [µg/mL] | pKi (Adenosylhomocysteinase)
1 | N#C/C=C/[C@H]1O[C@@H](n2cnc3c(N)ncnc32)[C@H](O)[C@@H]1O | > 20 | > 20 | > 20 | > 20 | ≥ 20 | 11 (≈ 38.2 µM) | 
2 | O=c1[nH]c(=O)n([C@H]2C[C@H](O)[C@@H](CO)O2)cc1/C=C/Br [BRIVUDINE] |  |  | 0.0051 (≈ 0.0153 µM) | 149 (≈ 447 µM) | > 400 | > 200 | 
3 | Nc1nc2c(ncn2COCCO)c(=O)[nH]1 [ACYCLOVIR] |  |  |  |  | > 400 | 118 (≈ 524 µM) | 
4 | Nc1ccn(C[C@@H](CO)OCP(=O)(O)O)c(=O)n1.O.O [CIDOFOVIR] | 0.49 | 0.64 |  |  | ≥ 400 | 23 | 
5 | N#C/C=C\[C@H]1O[C@@H](n2cnc3c(N)ncnc32)[C@H](O)[C@@H]1O | > 20 | > 20 | > 20 | > 20 | 100 | > 20 | 
6 | Nc1nc2c(ncn2COC(CO)CO)c(=O)[nH]1 [GANCICLOVIR] | 3.2 (≈ 12.5 µM) | 3.2 (≈ 12.5 µM) |  |  | ≥ 400 | 34 (≈ 133 µM) | 
7 | N#C/C(Cl)=C\[C@H]1O[C@@H](n2cnc3c(N)ncnc32)[C@H](O)[C@@H]1O | > 20 | > 20 | 11 (≈ 34.1 µM) | 17 (≈ 52.7 µM) | 100 | 1.2 (≈ 3.72 µM) | 4.77
